Test results taken from ChEMBL document CHEMBL1250435, “Synthesis of a series of caffeic acid phenethyl amide (CAPA) fluorinated derivatives: comparison of cytoprotective effects to caffeic acid phenethyl ester (CAPE)” (Bioorg Med Chem, 2010).
The source made the active and inactive calls. The calls are words filed in the database; no cut-off is given here.

Tests used:
HUVEC [1] = assay: Cytoprotective activity against H2O2-induced oxidative stress in HUVEC cells at 20 uM after 18 hrs by Cell-Titer Blue assay; type: functional, cell-based; conditions: Homo sapiens
Method in brief: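 Confluent HUVEC (passage doublings 2–5) incubated 5 h at 37 °C with compound at 20 µM in MCDB 131 (from DMSO stock), washed twice with MCDB 131, then 2 mM H2O2 for 1 h at 37 °C. H2O2 removed, cells recovered 18 h in complete medium. Viability by 10% CellTiter-Blue fluorescence, compared with vehicle+H2O2 and unexposed cells. Mean ± SD, ANOVA with Tukey-Kramer.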

HUVEC [2] = assay: Cytoprotective activity against H2O2-induced oxidative stress in HUVEC cells after 18 hrs by Cell-Titer Blue assay; type: functional, cell-based; conditions: Homo sapiens
Method in brief: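 Confluent HUVEC (population doublings 2–5, gelatin-coated 96-well) pretreated 5 h at 37 °C with compound at 1, 5, 20, 40 and 60 µM (DMSO stock diluted in MCDB 131), washed twice, exposed to 2 mM H2O2 for 1 h at 37 °C, then 18 h recovery in complete MCDB 131. Viability by 10% CellTiter-Blue fluorescence. % cytoprotection = (well − DMSO+H2O2 mean)/DMSO-only mean. EC50 by linear regression of first three points.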

HUVEC [3] = assay: Cytotoxicity against HUVEC cells at 10 to 60 uM after 24 hrs by Cell-Ttiter blue assay; type: cell-based; conditions: human
Method in brief: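 Confluent HUVEC (population doublings 2–5) exposed 24 h at 37 °C to compound at 10, 20, 40 or 60 µM, diluted from DMSO stock into MCDB 131 (vehicle 0.1% DMSO). Medium replaced with 10% CellTiter-Blue for 2 h at 37 °C, fluorescence read at ex 545/em 590 nm. Viability expressed as % of vehicle control; below 90% of control scored toxic.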

Row | SMILES | Activity (HUVEC [1]) | EC50 (HUVEC [2]) [µM] | Activity (HUVEC [3])
1 | O=C(/C=C/c1ccc(O)c(F)c1)NCCc1ccccc1 | Active | – | –
2 | O=C(/C=C/c1cc(O)c(O)cc1F)NCCc1ccccc1 | Active | – | –
3 | O=C(/C=C/c1ccc(O)c(O)c1)OCCc1ccccc1 [CAFFEIC ACID PHENETHYL ESTER] | – | 8 | –
4 | O=C(/C=C/c1cc(O)c(O)c(F)c1)NCCc1ccccc1 | Active | – | Toxic
5 | O=C(/C=C/c1ccc(O)c(O)c1)NCCc1ccccc1 [CAFFEIC ACID PHENETHYL AMIDE] | – | 2 | –
